Ten compounds from ChEMBL document CHEMBL4359872, “Identification of potent triazolylpyridine nicotinamide phosphoribosyltransferase (NAMPT) inhibitors bearing a 1,2,3-triazole tail group” (Eur J Med Chem, 2019) can be followed below.

As a reminder, the EC50 is the concentration needed to bring the measured effect to its halfway point. The term IC50 denotes the concentration that gives 50% inhibition. The term half-life denotes the time needed for the level to fall by half in the phase considered. Higher therefore signals slow decline. Broadly, the Vd is a proportionality between amount in the body and measured concentration, not a real space. Higher therefore signals extensive tissue distribution. What is called inhibition is the change of the read-out against control, counted positive when it falls. What is called AUC is the area under the concentration-time curve, a measure of exposure. The low end stands for less exposure, the high end for more exposure. For orientation: clearance means the rate of elimination divided by the concentration.

The nature of data set [1]: Cytotoxicity against human SH-SY5Y cells assessed as cell viability at 1 uM measured after 48 hrs by MTT assay relative to control. In kind it is cell-based. To be noted: read-out: Activity. (Tetrazolium dyes change colour on reduction, which living cells bring about.)
Data set [2] concerns SH-SY5Y. Briefly: Cytotoxicity against human SH-SY5Y cells measured after 48 hrs by MTT assay. In kind it is cell-based.
Data set [3] in a line: Kinetic aqueous solubility of the compound in 80:20 PBS/acetonitrile solution at 200 to 500 uM by HTS assay. It counts as physicochemical. Particulars: read-out: Kinetic_solubility.
The target of data set [4] is Nicotinamide phosphoribosyltransferase (Mus musculus, UniProt Q99KQ4). Nature of the data set: Inhibition of recombinant mouse wild-type NAMPT expressed in bacterial expression system using PRPP as substrate in presence of mouse NMNAT-3 measured for 1 hr by fluorescence assay. Put shortly: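 In vitro NAMPT enzymatic assay run as concentration-response curves, with IC50 derived from the curves. Mean ± SD of three independent experiments (n = 6).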
Sequence of Nicotinamide phosphoribosyltransferase (Q99KQ4 whole entry): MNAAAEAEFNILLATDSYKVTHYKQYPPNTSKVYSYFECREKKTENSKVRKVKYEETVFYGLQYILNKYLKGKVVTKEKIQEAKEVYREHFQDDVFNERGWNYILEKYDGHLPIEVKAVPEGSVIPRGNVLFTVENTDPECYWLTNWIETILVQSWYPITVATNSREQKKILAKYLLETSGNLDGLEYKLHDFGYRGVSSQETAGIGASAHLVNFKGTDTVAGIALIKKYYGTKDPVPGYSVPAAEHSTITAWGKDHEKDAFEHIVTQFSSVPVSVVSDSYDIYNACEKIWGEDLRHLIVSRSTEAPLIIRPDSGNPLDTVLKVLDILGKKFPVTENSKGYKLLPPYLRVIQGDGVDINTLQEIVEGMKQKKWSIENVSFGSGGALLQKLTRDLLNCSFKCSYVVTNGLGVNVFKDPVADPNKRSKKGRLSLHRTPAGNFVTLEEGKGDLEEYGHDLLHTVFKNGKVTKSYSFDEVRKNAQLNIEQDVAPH

Data set [5] has as its system TK6. Nature of the data set: Genotoxicity in human TK6 cells assessed as induction of DNA damage up to 500 uM by GreenScreen assay. It counts as toxicity, cell-based.
A short description of data set [6]: Thermodynamic solubility of compound in water after 24 hrs by LC-UV based shake flask method. It counts as physicochemical. To be noted: buffer. In a few lines:
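Thermodynamic water solubility measured by saturation shake flask, with the concentration of the saturated solution reported.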

In data set [7] the test system is Lymphocyte. Briefly: Genotoxicity in human primary lymphocytes assessed as induction of DNA damage up to 500 uM by GreenScreen assay. It counts as toxicity, cell-based.
Data set [8] is described as follows: Half-life in BALB/c mouse at 10 mg/kg, iv administered as single dose measured after 24 hrs by LC-ESI/MS analysis. It counts as ADME, organism-based. To be noted: in vivo. In a few lines: (§1)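 Mice given a single 10 mg/kg i.v. injection; serial blood sampling, then half-life, clearance and volume of distribution derived.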
The subject of data set [9] is TK6. Nature of the data set: Genotoxicity in human TK6 up to 1 mM in presence of S9 fraction by GreenScreen assay. It counts as toxicity, cell-based.
The nature of data set [10]: Toxicity in Crl:CD Sprague-Dawley rat retina at 100 mg/kg, ip administered once daily for 5 days by hematoxylin and eosin staining based microscopic analysis. In kind it is organism-based. Particulars: in vivo, 120 h.
Data set [11] concerns Lymphocyte. Nature of the data set: Genotoxicity in human primary lymphocytes up to 1 mM in presence of S9 fraction by GreenScreen assay. It counts as toxicity, cell-based.
The nature of data set [12]: Volume of distribution in BALB/c mouse at 10 mg/kg, iv administered as single dose measured after 24 hrs by LC-ESI/MS analysis. In kind it is ADME, organism-based. Particulars: in vivo. Put shortly:
as §1

Data set [13] is described as follows: Metabolic stability in human liver microsomes assessed as parent compound remaining at 50 uM […] for 60 mins by LC-ESI/MS analysis. In kind it is ADME, Microsome. Particulars: read-out: Stability.
Data set [14] relates to 4T1. Briefly: Antitumor activity against mouse 4T1 cells implanted in BALB/c mouse assessed as reduction in tumor weight at 10 mg/kg, ip bid for 12 days. In kind it is functional, organism-based. Put shortly: (§2)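 Tumour cells implanted in the mammary gland. Dosing began at day 14, once tumours were palpable, after randomization into vehicle and treated groups of 4 mice each. Compound given intraperitoneally at 10 mg/kg twice a day for 12 consecutive days. Data are means of two independent experiments.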

For data set [15], the system named is 4T1. Briefly: Antitumor activity against mouse 4T1 cells implanted in BALB/c mouse assessed as reduction in tumour volume at 10 mg/kg, ip bid for 12 days by vernier caliper method. In kind it is functional, organism-based. Put shortly: as §2
Data set [16] is described as follows: Toxicity in Crl:CD Sprague-Dawley rat heart assessed as interstitial expansion at 100 mg/kg, ip administered once daily for 5 days by hematoxylin and eosin staining based microscopic analysis. In kind it is organism-based. Particulars: in vivo, 120 h.
Data set [17] has as its system 4T1. Nature of the data set: Antitumor activity against mouse 4T1 cells implanted in Balb/c mouse mouse assessed as inhibition of tumor metastasis at 10 mg/kg, ip bid for 12 days measured post last dose by crystal violet staining based thioguanine clonogenic assay. In kind it is functional, organism-based. Put shortly: as §2
Data set [18] in a line: Permeability across apical side to basolateral side in human Caco2 cells at 30 uM after 4 hrs by HPLC analysis. It counts as ADME, cell-based. To be noted: caco-2, 4 h. In a few lines: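 Caco-2 monolayer used to measure apical-to-basal transfer, reported as % permeability and Papp. Terbutaline served as the positive control; n = 3.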
(Passage across Caco-2 layers is used to estimate intestinal permeability.)

A short description of data set [19]: Toxicity in Crl:CD Sprague-Dawley rat heart assessed as increase in cardiomyocytes cytoplasmic vacuolation at 100 mg/kg, ip administered once daily for 5 days by hematoxylin and eosin staining based microscopic analysis. To be noted: in vivo, 120 h. In kind it is organism-based.
Data set [20] can be described thus: AUC in BALB/c mouse at 10 mg/kg, iv administered as single dose measured after 24 hrs by LC-ESI/MS analysis. Particulars: in vivo. It counts as ADME, organism-based. Further details: time < 24 hr, dose 10 mg/kg, route intravenous. In a few lines: as §1
The nature of data set [21]: Toxicity in Crl:CD Sprague-Dawley rat heart assessed as hypereosinophilia at 100 mg/kg, ip administered once daily for 5 days by hematoxylin and eosin staining based microscopic analysis. In kind it is organism-based. To be noted: in vivo, 120 h.
The nature of data set [22]: Clearance in BALB/c mouse at 10 mg/kg, iv administered as single dose measured after 24 hrs by LC-ESI/MS analysis. In kind it is ADME, organism-based. To be noted: in vivo. Put shortly: as §1
Data set [23] in a line: Metabolic stability in Wistar Han rat liver microsomes assessed as parent compound remaining at 50 uM […] for 60 mins by LC-ESI/MS analysis. It counts as ADME, Microsome. To be noted: read-out: Stability. (In general: Liver microsomes are a subcellular fraction often used to study metabolism.)
Data set [24] in a line: Selectivity ratio of EC50 for cytotoxicity against human SH-SY5Y cells to IC50 for recombinant mouse wild-type NAMPT expressed in bacterial expression system. It counts as cell-based.
The target of data set [25] is Nicotinamide phosphoribosyltransferase (Homo sapiens) (UniProt P43490). Briefly: Inhibition of NAMPT in human SH-SY5Y cells assessed as reduction in NAD levels at 100 nM measured after 16 hrs by diaphorase and resazurin dye based fluorescence assay relative to control. In kind it is cell-based. Put shortly:
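SH-SY5Y cells treated at 100 nM for 16 h, then NAD level reduction measured as % of control. Mean ± SD of two independent experiments (n = 6).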

Each structure is given as a SMILES string. Values after ≈ are worked out from the molar mass of the structure shown. Active and inactive are the calls of the source.

Sequence of Nicotinamide phosphoribosyltransferase (Homo sapiens) (P43490 whole entry, looked up): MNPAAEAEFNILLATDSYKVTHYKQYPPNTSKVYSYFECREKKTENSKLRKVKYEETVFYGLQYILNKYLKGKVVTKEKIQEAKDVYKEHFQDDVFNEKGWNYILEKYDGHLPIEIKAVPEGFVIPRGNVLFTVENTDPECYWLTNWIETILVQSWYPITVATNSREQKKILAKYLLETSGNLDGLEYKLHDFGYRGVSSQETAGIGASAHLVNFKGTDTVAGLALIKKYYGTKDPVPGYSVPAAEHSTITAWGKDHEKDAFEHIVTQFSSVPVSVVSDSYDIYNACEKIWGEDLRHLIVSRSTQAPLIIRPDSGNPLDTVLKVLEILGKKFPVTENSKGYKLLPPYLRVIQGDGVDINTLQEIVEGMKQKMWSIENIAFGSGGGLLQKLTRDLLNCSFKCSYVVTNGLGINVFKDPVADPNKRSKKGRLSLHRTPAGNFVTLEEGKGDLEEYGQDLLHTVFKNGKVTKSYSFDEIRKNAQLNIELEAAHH

As for `O=C(NCCCCCCCn1cc(-c2cccnc2)nn1)c1ccccc1-n1cc(CN2CCOCC2)nn1`, the viability at 48 h, 1 µM in [1] was 30%. For the same compound, the EC50 in data set [2] was over 500 nM. Further, in [3], the solubility kinetic is 200 to 500 µM (≈ 106 to 265 µg/mL). The IC50 in data set [4] was 49.6 nM.

`O=C(NCCCCCCCn1cc(-c2cccnc2)nn1)c1ccccc1-n1ccnn1`: the Activity entry in data set [5], in data set [7], in data set [9], in [10], in [11] and in [16] was “Non-Toxic” throughout. The Activity entry in data set [19] and in data set [21] was “Non-Toxic” each time. For the same compound, in data set [6], the Therm_solubility result is given as “Soluble”. In data set [8], the half-life was 3.51 h. In [1], the viability at 48 h, 1 µM came out at 10.5%. The same compound had a Vd in [12] of 31.3 L/kg. The same compound gave an EC50 in data set [2] of 35.4 nM. In [3], the solubility kinetic lay within 200 to 500 µM (≈ 86.1 to 215 µg/mL). The remaining at 1 h, 50 µM in data set [13] worked out at 94%; in data set [23], 70%. In addition, the result in data set [14] and in data set [15] was Active. Moreover, the inhibition entry in [17] was “Active”. Besides, in data set [4], the IC50 came to 3.4 nM. The same compound returned a permeability in data set [18] of 10.6%. In addition, in data set [20], the AUC at 24 h stood at 1620 ng·h/mL. In [22], the clearance stood at 103 mL/min/kg.

For the compound `O=C(NCCCCCCCn1cc(-c2cccnc2)nn1)c1ccccc1-c1c[nH]nn1`, the viability at 48 h, 1 µM in data set [1] came to 23.5%. It took 86.5 nM to reach a half-maximal effect in data set [2] (EC50). Also, the IC50 in data set [4] is 42.5 nM.

As for `O=C(NCCCCCCCn1cc(-c2cccnc2)nn1)c1ccccc1-n1cc(CN(CCO)CCO)nn1`, in data set [1], the viability at 48 h, 1 µM is 37.8%. Further, in data set [2], the EC50 was over 500 nM. For the same compound, the solubility kinetic in data set [3] was 200 to 500 µM (≈ 110 to 274 µg/mL). Moreover, the IC50 in data set [4] was found to be 73.8 nM.

In the case of `O=C(NCCCCCCCn1cc(-c2cccnc2)nn1)c1ccccc1-n1cc(CN2CCC(O)CC2)nn1`, the viability at 48 h, 1 µM in data set [1] was determined as 91.7%. This compound came in with an EC50 in data set [2] of over 10000 nM. In [3], the solubility kinetic is 200 to 500 µM (≈ 109 to 272 µg/mL). Besides, the Selectivity ratio in data set [24] worked out at 200. Also, the inhibition in data set [25] stood at 30%. In addition, in data set [4], the IC50 is 41.8 nM. Also, in data set [18], the permeability is on record as under 1%.

Turning to `CN(C)Cc1cn(-c2ccccc2C(=O)NCCCCCCCn2cc(-c3cccnc3)nn2)nn1`, the viability at 48 h, 1 µM in data set [1] was 86.6%. The compound further registered an EC50 in [2] of 285 nM. The solubility kinetic in data set [3] lay in the range of 200 to 500 µM (≈ 97.5 to 244 µg/mL). In addition, in data set [4], the IC50 stood at 42.4 nM.

The compound `CC(C)(C)NCC(O)c1cc(O)cc(O)c1` (configuration not stated) [TERBUTALINE] came in with a permeability in data set [18] of 52.7%.

`CCOC(=O)C1CCN(Cc2cn(-c3ccccc3C(=O)NCCCCCCCn3cc(-c4cccnc4)nn3)nn2)CC1`: in data set [1], the viability at 48 h, 1 µM is 14.1%. In data set [2], this compound showed an EC50 of 61.5 nM. The solubility kinetic in data set [3] lay in the range of 200 to 500 µM (≈ 120 to 300 µg/mL). Besides, the IC50 in data set [4] is 20.6 nM.

With `O=C(O)c1ccccc1-c1ccccc1C(=O)NCCCCCCCn1cc(-c2cccnc2)nn1`, the viability at 48 h, 1 µM in [1] came out at 80.9%. This compound gave an EC50 in data set [2] of over 500 nM. Besides, in [4], the IC50 stood at 38.5 nM.

Consider `O=C(NCCCCCCCn1cc(-c2cccnc2)nn1)c1ccccc1-n1cc(CN2CCCCC2)nn1`, for which the viability at 48 h, 1 µM in data set [1] is 15.9%. In data set [2], this compound gave an EC50 of over 500 nM. The solubility kinetic in [3] was in the range of 200 to 500 µM (≈ 106 to 264 µg/mL). The IC50 in [4] amounted to 17.1 nM.
